Laboratory results reported in ChEMBL document CHEMBL4145645, “Bioactive Phenolic Components from the Twigs of Atalantia buxifolia” (J Nat Prod, 2018).

Legend:
HepG2 = assay: Cytotoxicity against human HepG2 cells by MTT assay; format: functional, cell-based
A549 = assay: Cytotoxicity against human A549 cells by MTT assay; format: functional, cell-based
MDA-MB-231 = assay: Cytotoxicity against human MDA-MB-231 cells by MTT assay; format: functional, cell-based
Neutrophil [1] = assay: Antiinflammatory activity in human neutrophils assessed as inhibition of fMLP/CB-induced superoxide anion generation preincubated for 5 mins followed by cytochalasin B/fMLP addition for 3 mins by superoxide dismutase inhibitable reduction of ferricytochrome c based assay; format: functional, cell-based
In short: (§1)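 Human neutrophils stimulated with fMLF. For the superoxide read-out, cells were equilibrated in ferricytochrome c at 0.6 mg/mL. Other steps for superoxide generation and elastase release followed an earlier published protocol. Values are means ± SEM, n = 3 or 4.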

Neutrophil [2] = assay: Antiinflammatory activity in human neutrophils assessed as inhibition of fMLP/CB-induced elastase release preincubated for 5 mins followed by fMLP/CB stimulation and measured for 10 mins using MeO-Suc-Ala-Ala-Pro-Val-p-nitroanilide as substrate; format: functional, cell-based; in short: as §1
[3] = Selectivity index, ratio of CC50 for human HuH7 cells to EC50 for DENV2 infected in human HuH7 cells; format: toxicity, cell-based; settings: read-out: Ratio CC50/EC50
dengue virus type 2 = assay: Antiviral activity against DENV2 infected in human HuH7 cells; format: functional, organism-based; settings: Huh-7
[4] = Homo sapiens, MDA-MB-231, read-out: IC50

Row | Structure (SMILES) | IC50 (HepG2) | IC50 (A549) | IC50 (MDA-MB-231; [4]) [µg/mL] | IC50 (Neutrophil [1]) [µM] | IC50 (Neutrophil [2]) [µM] | IC50 (MDA-MB-231; mda-mb-231) | selectivity ratio [3] | EC50 (dengue virus type 2) [µM]
1 | CO/N=C/C(=O)c1ccc(O/C=C/[C@H](C)C(=O)OC)cc1 | > 20 µg/mL | > 20 µg/mL | > 20 |  |  |  |  | 
2 | C=C(C)C(CC/C(C)=C/COc1ccc2ccc(=O)oc2c1)OO (configuration not stated) | > 20 µg/mL | > 20 µg/mL | > 20 |  |  |  |  | 
3 | CC1(C)CC[C@]2(C)CC[C@H]3[C@]4(C)CC[C@H]5C(C)(C)C(=O)CC[C@]5(C)[C@H]4CC[C@@]3(C)[C@@H]2C1 | > 20 µg/mL | > 20 µg/mL | > 20 |  |  |  |  | 
4 | C/C(=C\COc1ccc2ccc(=O)oc2c1)C/C=C/C(C)(C)O | > 20 µg/mL | > 20 µg/mL | > 20 |  |  |  |  | 
5 | O=c1cc(N2CCOCC2)oc2c(-c3ccccc3)cccc12 [LY-294002] |  |  |  | 2.1 | 5.1 |  |  | 
6 | COC(=O)c1ccc(O)cc1 [METHYLPARABEN] | > 20 µg/mL | > 20 µg/mL | > 20 |  |  |  |  | 
7 | COc1c2ccoc2cc2oc(=O)ccc12 [BERGAPTEN] | > 20 µg/mL | > 20 µg/mL | > 20 |  |  |  |  | 
8 | C=C(C)C(O)CC/C(C)=C/COc1ccc2ccc(=O)oc2c1 (configuration not stated) | > 20 µg/mL | > 20 µg/mL | > 20 |  |  |  |  | 
9 | COC(=O)c1cccc(O)c1OC [METHYL 3-HYDROXY-2-METHOXYBENZOATE] | > 20 µg/mL | > 20 µg/mL | > 20 |  |  |  |  | 
10 | COc1cccc2c1C(=O)c1c(O)c3c(c(O)c1C2=O)C[C@@](O)(C(=O)CO)C[C@@H]3O[C@H]1C[C@H](N)[C@H](O)[C@H](C)O1 [DOXORUBICIN] |  | 0.6 µM |  |  |  |  |  | 
11 | COC1=CC(=O)c2cc(C)ccc2C1=O | > 20 µg/mL | > 20 µg/mL | > 20 |  |  |  |  | 
12 | CO/N=C/C(=O)c1ccc(OC/C=C(\C)C(=O)OC)cc1 | > 20 µg/mL | > 20 µg/mL | > 20 |  |  |  |  | 
13 | COc1cccc2c(=O)c3c(O)cc4c(c3n(C)c12)C=CC(C)(C)O4 | > 20 µg/mL | > 20 µg/mL | > 20 |  |  |  |  | 
14 | CC(C)=CCc1c2c(c3c(c1O)c(=O)c1ccccc1n3C)C=CC(C)(C)O2 | > 20 µg/mL | > 20 µg/mL | > 20 |  |  |  |  | 
15 | COc1cc2c(c3[nH]c4ccccc4c(=O)c13)C=CC(C)(C)O2 | > 20 µg/mL | > 20 µg/mL | > 20 |  |  |  |  | 
16 | CC(C)=CCc1c2c(c3[nH]c4c(O)cccc4c(=O)c3c1O)C=CC(C)(C)O2 [ATALAPHYLLININE] | 6.5 µM | 7.8 µM |  |  |  | Not Active |  | 

Row | Structure (SMILES) | IC50 (HepG2) | IC50 (A549) | IC50 (MDA-MB-231; [4]) [µg/mL] | IC50 (Neutrophil [1]) [µM] | IC50 (Neutrophil [2]) [µM] | IC50 (MDA-MB-231; mda-mb-231) | selectivity ratio [3] | EC50 (dengue virus type 2) [µM]
17 | CC(C)=CCOc1c2ccoc2cc2oc(=O)ccc12 [ISOIMPERATORIN] | > 20 µg/mL | > 20 µg/mL | > 20 | 2.6 | > 10 |  |  | 
18 | CC(C)=CCc1c(O)c(CC=C(C)C)c2c(c1O)c(=O)c1cccc(O)c1n2C | > 20 µg/mL | > 20 µg/mL | > 20 |  |  |  |  | 
19 | CO/N=C/C(=O)c1ccc(O)cc1 | > 20 µg/mL | > 20 µg/mL | > 20 | 4.8 | > 10 |  |  | 
20 | CC1(C)C=Cc2c(cc(O)c3c(=O)c4cccc(O)c4[nH]c23)O1 [ATOLAPHYLLIDINE] | 7.3 µM | 7.8 µM |  |  |  | Not Active |  | 
21 | COC(=O)/C=C/c1ccc(O)c(OC)c1 | > 20 µg/mL | > 20 µg/mL | > 20 |  |  |  |  | 
22 | CC(C)=CCc1c2c(c3[nH]c4ccccc4c(=O)c3c1O)C=CC(C)(C)O2 [SEVERIFOLINE] | > 20 µg/mL | > 20 µg/mL | > 20 |  |  |  |  | 
23 | COC(=O)/C(C)=C/COc1ccc(C(=O)OC)cc1 | > 20 µg/mL | > 20 µg/mL | > 20 |  |  |  |  | 
24 | CC1(C)C=Cc2c(ccc3ccc(=O)oc23)O1 [SESALIN] | > 20 µg/mL | > 20 µg/mL | > 20 | 4.7 | > 10 |  |  | 
25 | C/C(=C\COc1ccc2ccc(=O)oc2c1)C/C=C/C(C)(C)OO | > 20 µg/mL | > 20 µg/mL | > 20 |  |  |  |  | 
26 | C=CC(C)(C)c1cc2ccc(O)cc2oc1=O | > 20 µg/mL | > 20 µg/mL | > 20 |  |  |  |  | 
27 | CC(C)=CCc1c2c(c3c(c1O)c(=O)c1cccc(O)c1n3C)C=CC(C)(C)O2 | > 20 µg/mL | > 20 µg/mL | > 20 | > 10 | 3.7 |  | 6.3 | 5.3
28 | CC(C)=CCOc1ccc(C(=O)/C=N/O)cc1 | > 20 µg/mL | > 20 µg/mL | > 20 |  |  |  |  | 
29 | CC(C)=CCOc1c2occc2cc2ccc(=O)oc12 [PENTOSALEN] | > 20 µg/mL | > 20 µg/mL | > 20 | 0.2 | > 10 |  |  | 
30 | COc1cc(O)c2c(=O)c3cccc(O)c3n(C)c2c1CC=C(C)C [GLYCOCITRINE I] | > 20 µg/mL | > 20 µg/mL | > 20 |  |  |  |  | 
31 | CC1(C)C=Cc2c(cc(O)c3c(=O)cc(-c4ccc(O)cc4)oc23)O1 [ATALANTOFLAVONE] | > 20 µg/mL | > 20 µg/mL | > 20 |  |  |  |  | 
